ChEMBL document CHEMBL4765486, “Novel Nonsecosteroidal Vitamin D Receptor Modulator Combined with Gemcitabine Enhances Pancreatic Cancer Therapy through Remodeling of the Tumor Microenvironment” (J Med Chem, 2021)
pIC50: −log10 of the molar value. Calls of active or inactive are those of the source. The calls are words filed in the database; no cut-off is given here.

Tests used:
LTC-14 [1] = experiment: Inhibition of rat LTC-14 cells activation assessed as inhibition of Periodin-mRNA expression at 0.5 uM treated under conditioned media of DSL-6A/C1 cells for 24 hrs by q-PCR analysis; type: functional, cell-based
Outline: (§1)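 LTC-14 PSCs were exposed for 24 h to conditioned medium from rat DSL-6A/C1 cancer cells containing compound at 0.5 μM. Pdgfa, Pdgfb, Fgf2, Hgf and Periodin mRNA were quantified by RT-qPCR. Three repeats, mean ± SD versus CM alone.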

[2] = target: T1, Vitamin D3 receptor (Homo sapiens) (UniProt P11473); experiment: Agonist activity at VDR (unknown origin) expressed in HEK293 cells co-transfected with pGL4.27-SPP3-Luc and CMV-hRXRalpha and pCMX-Renilla plasmids after 24 hrs by dual luciferase reporter gene assay; type: cell-based; settings: filed as agonist, dose 0.0001-1 µM
T1 sequence (whole entry): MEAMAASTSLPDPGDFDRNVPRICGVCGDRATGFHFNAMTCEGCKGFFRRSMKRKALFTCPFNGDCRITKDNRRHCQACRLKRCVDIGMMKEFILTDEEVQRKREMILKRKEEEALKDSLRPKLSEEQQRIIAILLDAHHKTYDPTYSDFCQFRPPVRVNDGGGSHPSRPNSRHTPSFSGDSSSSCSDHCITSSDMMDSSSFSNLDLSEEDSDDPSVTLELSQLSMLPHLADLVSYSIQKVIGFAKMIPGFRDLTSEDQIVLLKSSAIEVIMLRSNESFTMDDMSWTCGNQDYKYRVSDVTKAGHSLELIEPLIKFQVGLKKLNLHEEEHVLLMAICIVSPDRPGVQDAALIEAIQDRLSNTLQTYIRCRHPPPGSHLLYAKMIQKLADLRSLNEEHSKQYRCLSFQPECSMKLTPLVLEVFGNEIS
Outline: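 HEK293 cells in 48-well plates were transfected per well with 40 ng TK-Spp×3-LUC reporter, 20 ng pCMX-Renilla, 30 ng pENTER-CMV-hRXRα and 100 ng pCMX-VDR using Lipofectamine 2000. Compounds were added 8 h post-transfection, and dual-luciferase activity was read 24 h later. Firefly signal was normalised to Renilla. The experiment was run three times.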

LTC-14 [3] = experiment: Inhibition of rat LTC-14 cells activation assessed as inhibition of Fgf mRNA expression at 0.5 uM treated under conditioned media of DSL-6A/C1 cells for 24 hrs by q-PCR analysis; type: functional, cell-based; outline: as §1
LTC-14 [4] = experiment: Inhibition of rat LTC-14 cells interaction with DSL-6A/C1 cells in conditioned media assessed as inhibition of POSTN protein expression at 0.5 uM measured after 24 hrs by Western blot analysis; type: functional, cell-based
Outline: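 LTC-14 cells were treated for 24 h with DSL-6A/C1 conditioned medium plus compound (0.5 μM). Proteins were separated on 10% SDS-PAGE, transferred to PVDF and probed with rabbit anti-PDGF-A or anti-POSTN, with β-actin as loading reference.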

DSL-6A/C1 = experiment: Potentiation of gemcitabine-induced antitumor activity against luciferase-tagged rat DSL-6A/C1 cells and GFP-tagged LTC-14 cells co-inoculated in orthotropic xenograft BALB/c nude mouse model of pancreatic cancer assessed as decrease in density of tumor tissue at 500 ug/kg, ip administered once every 3 days for 12 days coadministered with gemcitabine at 100 mg/kg and measured after 3 days post last dose by hematoxylin and eosin staining based assay; type: functional, organism-based; settings: dose 500.0 µg/kg, time 12.0 day
Outline: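 In the same orthotopic co-inoculation model, mice received gemcitabine 100 mg/kg ip every 3 days plus compound 500 μg/kg ip for 12 days. Animals were sacrificed 3 days after the last dose. Pancreatic tumour sections were stained with H&E for tissue structure and with Masson's trichrome for collagen deposition, imaged at ×100.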

Vitamin D3 receptor = target: T2, Vitamin D3 receptor (Homo sapiens, UniProt P11473); experiment: Binding affinity to VDR (unknown origin) by fluorescence polarization assay
T2 sequence (P11473 whole entry): T1 sequence (whole entry)
Outline: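 Competitive VDR binding was measured by PolarScreen fluorescence polarization, in triplicate.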

[5] = target: T1, Vitamin D3 receptor (Homo sapiens); experiment: Binding affinity to VDR (unknown origin) at 1 uM by fluorescence polarization assay relative to calcipotriol; settings: filed as agonist
Outline: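 PolarScreen VDR competitor fluorescence polarization assay with compounds at 1 μM in triplicate. Read-out used 535 nm excitation and 590 nm emission filters.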

Activity [2]: Dose-dependent effect
pIC50 (Vitamin D3 receptor): 7.24
RBA [5]: 89%
Structure (SMILES): CCn1cc(C(CC)(CC)c2ccc(OCC(C)O)c(C)c2)cc1C(=O)NCCN1CCN(C)CC1 (configuration not stated)
inhibition (LTC-14 [1]): Active
inhibition (LTC-14 [3]): Active
inhibition (LTC-14 [4]): Active
Activity (DSL-6A/C1): Active
